Here are results for 15 molecules from ChEMBL document CHEMBL1124678, “New anticancer agents: alterations of the carbamate group of ethyl (5-amino-1,2-dihydro-3-phenylpyrido[3,4-b]pyrazin-7-yl)car bamates” (J Med Chem, 1989).

As a reminder, the ILS is how much longer treated animals lived than controls. A higher ILS goes with much gain in survival. The IC50 is the midpoint of a concentration-inhibition curve. A low value points to greater potency in that assay.

The test system of assay [1] is P388. Kind of assay: Increase in the life span of mice implanted with lymphocytic leukemia P388 at the highest nontoxic dose of 0.5 mg/Kg given to the compound intraperitoneally. The assay is classed as functional. The settings on record: Mus musculus, P388, ip.
Assay [2] relates to L1210. Kind of assay: The compound was tested in vitro for growth of inhibitory activity against lymphoid leukemia L1210 cells. The assay is classed as functional, cell-based, Mus musculus. The method in brief:
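Cultured L1210 lymphoid leukemia cells exposed to agent for 48 h; proliferation measured against untreated control growth. IC50 is the nanomolar concentration holding growth to 50% of control; some values averaged from two determinations.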

Assay [3] deals with L1210. The assay can be described thus: Mitotic index (fraction of cells in mitosis divided by total cells ) for cultured lymphoid leukemia L1210 cells. The format is functional, Mus musculus. The procedure, abridged: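 Cultured L1210 lymphoid leukemia cells exposed to agent for 12 h; mitotic index scored as fraction of cells in mitosis over total cells. Value is the nanomolar concentration giving a mitotic index of 0.5 (MI0.5).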

The test system of assay [4] is P388. The assay can be described thus: Increase in the life span of mice implanted with lymphocytic leukemia P388 at the highest nontoxic dose of 12 mg/Kg given to the compound intraperitoneally. The assay is classed as functional. Conditions: Mus musculus, P388, ip.
The test system of assay [5] is P388. Kind of assay: Increase in the life span of mice implanted with lymphocytic leukemia P388 at the highest nontoxic dose of 1 mg/Kg given to the compound intraperitoneally. The settings on record: Mus musculus, P388, ip. The assay is classed as functional.
Assay [6] relates to P388. Kind of assay: Increase in the life span of mice implanted with lymphocytic leukemia P388 at the highest nontoxic dose of 2 mg/Kg given to the compound intraperitoneally. The assay is classed as functional. Conditions: Mus musculus, P388, ip.
Assay [7] concerns P388. Kind of assay: Increase in the life span of mice implanted with lymphocytic leukemia P388 at the highest nontoxic dose of 25 mg/Kg given to the compound intraperitoneally. The format is functional. The settings on record: Mus musculus, P388, ip.
Assay [8] concerns P388. The assay can be described thus: Increase in the life span of mice implanted with lymphocytic leukemia P388 at the highest nontoxic dose of 50 mg/Kg given to the compound intraperitoneally. The assay is classed as functional. Conditions: Mus musculus, P388, ip.
The subject of assay [9] is P388. The assay can be described thus: Increase in the life span of mice implanted with lymphocytic leukemia P388 at the highest nontoxic dose of 200 mg/Kg given to the compound intraperitoneally. The assay is classed as functional. The settings on record: Mus musculus, P388, ip.
Assay [10] relates to P388. Kind of assay: Increase in the life span of mice implanted with lymphocytic leukemia P388 at the highest nontoxic dose of 200 mg/Kg given to the compound intraperitoneally on day 1. The settings on record: Mus musculus, P388, ip, 24 h. The format is functional.
Assay [11] deals with P388. The assay can be described thus: Increase in the life span of mice implanted with lymphocytic leukemia P388 at the highest nontoxic dose of 1.5 mg/kg given to the compound intraperitoneally. The assay is classed as functional. Conditions: Mus musculus, P388, ip, route intraperitoneal.

Bounds are passed on as bounds.

`CCOC(=O)Nc1cc2c(c(N)n1)N=C(c1ccccc1)C(C)N2.O=S(=O)(O)CCO` (stereo not given): the ILS at 0.5 mg/kg with P388 [1] amounted to 46%. In the assay with L1210 [2] (l1210), the IC50 was found to be 0.54 nM. Moreover, the MI0.5 in the assay on L1210 [3] is 0.74 nM.
The molecule `CCC(C)OC(=O)Nc1cc2c(c(N)n1)N=C(c1ccccc1)C(C)N2` (stereo not given) yielded an ILS at 12 mg/kg in the assay on P388 [4] of 60%. Further, the IC50 in the assay with L1210 [2] (Mus musculus, L1210) worked out at 1.2 nM.
In the assay on L1210 [2] (Mus musculus, L1210), `CCOC(=O)Nc1cc2c(c(N)n1)N=C(c1ccccc1)C(C)N2.Cl` (stereo not given) yielded an IC50 of 0.51 nM. This molecule returned an ILS at 1 mg/kg in the assay with P388 [5] of 75%. This molecule gave an MI0.5 in the assay on L1210 [3] of 1.5 nM.
As to `CCOC(=O)Nc1cc2c(c(N)n1)N=C(c1ccccc1)CN2`, in the assay with P388 [6], the ILS at 2 mg/kg was found to be 51%. The MI0.5 in the assay on L1210 [3] turned out to be 2.8 nM.
The molecule `CC1Nc2cc(NC(=O)OCc3ccccc3)nc(N)c2N=C1c1ccccc1` (stereo not given) returned an IC50 with L1210 [2] (Mus musculus, L1210) of 63 nM.
In the assay on L1210 [2] (Mus musculus, L1210), `CCOC(=O)Nc1cc2c(c(NC(C)=O)n1)N=C(c1ccccc1)CN2` displayed an IC50 of 8.6 nM. This molecule also displayed an ILS at 25 mg/kg in the assay with P388 [7] of 49%. Moreover, the MI0.5 in the assay with L1210 [3] is 23 nM.
In the assay on L1210 [2] (Mus musculus, L1210), `Nc1nccc2c1N=C(c1ccccc1)CN2` had an IC50 of 2800 nM. Besides, in the assay with P388 [8], the ILS at 50 mg/kg was 0%. Further, the MI0.5 in the assay on L1210 [3] is recorded as above 10000 nM.
As to `CC1Nc2cc(N)nc(N)c2N=C1c1ccccc1` (stereo not given), the half-inhibitory concentration (IC50) with L1210 [2] (Mus musculus, L1210) was 500 nM. In the assay with L1210 [3], the MI0.5 stood at 850 nM.
The molecule `CC(=O)Nc1cc2c(c(NC(C)=O)n1)N=C(c1ccccc1)C(C)N2C(C)=O` (stereo not given) returned an IC50 with L1210 [2] (Mus musculus, L1210) above 100 nM.
In the case of `CCOC(=O)Nc1nc(NC(=O)OCC)c2c(c1N)NC(C)C(c1ccccc1)=N2` (stereo not given), the ILS at 200 mg/kg with P388 [9] is 0%. In addition, the IC50 in the assay with L1210 [2] (Mus musculus, L1210) is above 300 nM.
For `CNC(=O)Nc1cc2c(c(N)n1)N=C(c1ccccc1)C(C)N2` (stereo not given), the ILS at 12 mg/kg in the assay on P388 [4] amounted to 0%. In the assay with L1210 [2] (Mus musculus, L1210), this molecule came in with an IC50 of 20 nM.
For `COC(=O)Nc1cc2c(c(N)n1)N=C(c1ccccc1)C(C)N2` (stereo not given), half-maximal inhibition in the assay with L1210 [2] (Mus musculus, L1210) (IC50) required 0.54 nM. This molecule also came in with an ILS at 1 mg/kg with P388 [5] of 88%. Moreover, the MI0.5 in the assay on L1210 [3] is 0.8 nM.
For the molecule `Nc1nc(NC(=O)OC2CCCCC2)cc2c1N=C(c1ccccc1)CN2`, in the assay on P388 [10], the ILS at 200 mg/kg is 0%. Besides, in the assay on L1210 [2] (Mus musculus, L1210), half-maximal inhibition (IC50) required 230 nM. The molecule further registered an MI0.5 in the assay with L1210 [3] of 260 nM.
`COc1cc2c(c(OC)c1OC)-c1ccc(OC)c(=O)cc1[C@@H](NC(C)=O)CC2` [COLCHICINE]: half-maximal inhibition with L1210 [2] (Mus musculus, L1210) (IC50) was put at 6.4 nM. The same molecule returned an MI0.5 with L1210 [3] of 21 nM.
In the assay with L1210 [2] (Mus musculus, L1210), `CC[C@]1(O)C[C@H]2CN(CCc3c([nH]c4ccccc34)[C@@](C(=O)OC)(c3cc4c(cc3OC)N(C=O)[C@H]3[C@@](O)(C(=O)OC)[C@H](OC(C)=O)[C@]5(CC)C=CCN6CC[C@]43[C@@H]65)C2)C1` [VINCRISTINE] came in with an IC50 of 3.4 nM. Further, the ILS at 1.5 mg/kg with P388 [11] was 122%. The same molecule gave an MI0.5 in the assay with L1210 [3] of 11 nM.
